Assays:
Mus musculus [1] = organism: Mus musculus; test: Phase II effective dose against mice for maximal electroshock seizure test (MES) for 0.25 hr of test time; assay type: functional
Procedure, shortened: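 Phase II quantification: time of peak effect first determined, then median effective dose in the MES test (corneal 60-cycle AC, 50 mA, 0.2 s) found at that time, 0.25 h. Compound given ip.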

[2] = Phase II effective dose against mice for toxicity test (TOX) for 0.25 hr of test time; assay type: organism-based; conditions: mouse, in vivo
Procedure, shortened: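 Phase II: time of peak neurologic toxicity first determined. Median toxic dose then found by rotorod (1-in. knurled rod, 6 rpm, 1 min) at that time, 0.25 h. Compound given ip.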

[3] = Protective index (TD50/ED50) for MES test in mice; assay type: ADME, organism-based; conditions: mouse, in vivo; read-out: PI
Procedure, shortened: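 Protective index taken as TD50 (rotorod) divided by MES ED50. Both measured in Phase II at the time of peak effect, 0.25 h, after ip dosing.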

[4] = Ability to protect mice against electrically induced seizures (MES) at 100 mg/kg for 0.5 hr in Phase I; no. of animals protected/No. of animals tested= 0/3; assay type: functional, organism-based; parameters: dose 100 mg/kg
Mus musculus [5] = test: Ability to protect mice against neurotoxicity (rotarod test) at 300 mg/kg for 0.5 hr in Phase I; no. of animals protected/No. of animals tested 0/4; assay type: organism-based; parameters: dose 300 mg/kg; conditions: in vivo
[6] = Ability to protect mice against subcutaneous pentylenetetrazole seizures (sc-Met) threshold test at 300 mg/kg for 0.5 hr in Phase I; no. of animals protected/No. of animals tested= 0/1; assay type: functional, organism-based; parameters: dose 300 mg/kg
[7] = Ability to protect mice against subcutaneous pentylenetetrazole seizures (sc-Met) threshold test at 100 mg/kg for 0.5 hr in Phase I; no. of animals protected/No. of animals tested= 0/1; assay type: functional, organism-based; parameters: dose 100 mg/kg
[8] = Ability to protect mice against electrically induced seizures (MES) at 300 mg/kg for 0.5 hr in Phase I; no. of animals protected/No. of animals tested= 0/1; assay type: functional, organism-based; parameters: dose 300 mg/kg

Row | Structure (SMILES) | ED50 (Mus musculus [1]) | TD50 at 0.25 h [2] | selectivity ratio [3] | further results
1 | CN1C(=O)C2(OCCO2)c2ccccc21 | 90.9 mg/kg | 118 mg/kg | 1.3 | 
2 | COC1(OC)C(=O)Nc2ccccc21 | 82 mg/kg | 203 mg/kg | 2.47 | 
3 | O=C1Nc2ccc(Br)cc2C12OCCO2 | 46.1 mg/kg | 86.5 mg/kg | 1.87 | 
4 | O=C1Nc2cc(Cl)ccc2C12OCCO2 | 72 mg/kg | 121 mg/kg | 1.68 | 
5 | O=C1Nc2ccc(Cl)cc2C12OCCO2 | 28 mg/kg | 63.7 mg/kg | 2.28 | 
6 | O=C1Nc2ccccc2C12OCCS2 (stereo unspecified) | 60.4 mg/kg |  | 1.65 | 
7 | O=C1Nc2ccccc2C12OCCO2 | 69.8 mg/kg | 130 mg/kg | 1.87 | 
8 | O=C1Nc2cccc(Cl)c2C12OCCO2 | 95.6 mg/kg | 122 mg/kg | 1.24 | 
9 | O=C1Nc2ccccc2C12OCCCO2 | 110 mg/kg |  | 1.67 | 
10 | O=C1N(Cc2ccccc2)c2ccccc2C12OCCO2 |  |  |  | Ratio [4]: no. of animals protected/No. of animals tested 0/4; Ratio (Mus musculus [5]): no. of animals protected/No. of animals tested 0/4; Ratio [6]: no. of animals protected/No. of animals tested 0/4; Ratio [7]: no. of animals protected/No. of animals tested 0/4; Ratio [8]: no. of animals protected/No. of animals tested 0/4
11 | O=C1N(CN2CCOCC2)c2ccccc2C12OCCO2 | 90 mg/kg | 170 mg/kg | 1.89 | 
12 | O=C1N(CN2CCCCC2)c2ccccc2C12OCCO2 |  | 187 mg/kg | 1.39 | 
13 | O=C1Nc2ccccc2C12SCCS2 | 174 mg/kg |  |  | 

From ChEMBL document CHEMBL1124096, “Potential anticonvulsants. 11. Synthesis and anticonvulsant activity of spiro[1,3-dioxolane-2,3'-indolin]-2'-ones and structural analogues” (J Med Chem, 1988)
